# In PubChem BioAssay:
# For some of these results: Measured potencies and affinities stand elsewhere. The source made the active and inactive calls.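 The calls were made as follows, unless noted: active = primary screen inhibitor hit that blocks the TRPC4 channel at some tested dose, yielding a dose curve; inactive = the rest.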
# What was measured:
# [1] = molecular target: Potassium voltage-gated channel subfamily E member 1 (Homo sapiens) + Potassium voltage-gated channel subfamily KQT member 1 (Homo sapiens) (UniProt P15382+P51787); assay: KCNQ1-E1 channel activation – thallium flux, CHO-K1 KCNQ1/E1 cells, selectivity assay for KCNQ1 potentiator project, confirmation (AID 493186;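 active = mean duplicate activation above the buffer control mean plus 5 SD of those controls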); conditions: FluxOR thallium flux, at 10 µM
# Summary of the method: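 system = KCNQ1/E1-expressing stable CHO-K1 cell line | doses = single compound concentration per well | times = dye 90 min, compound 20 min, room temperature | measured by = FluxOR Tl+ flux fluorescence, kinetic read | evaluation = fluorescence rise relative to baseline, as percent of R-L3 response above buffer | controls = buffer and R-L3 | replicates = duplicate wells per compound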
# [2] = molecular target: Short transient receptor potential channel 4 (Mus musculus) (UniProt Q9QUQ5); assay: block of DAMGO-driven TRPC4 calcium entry – cell-based, HEK293 TRPC4/mu-opioid, Fluo-4 calcium, dose response (AID 434942); conditions: HEK293 TRPC4/mu-opioid cells, DAMGO-evoked Fluo-4 calcium ratio; series mostly up to 20 µM
# Short transient receptor potential channel 4 (Mus musculus), sequence (Q9QUQ5 whole entry, looked up): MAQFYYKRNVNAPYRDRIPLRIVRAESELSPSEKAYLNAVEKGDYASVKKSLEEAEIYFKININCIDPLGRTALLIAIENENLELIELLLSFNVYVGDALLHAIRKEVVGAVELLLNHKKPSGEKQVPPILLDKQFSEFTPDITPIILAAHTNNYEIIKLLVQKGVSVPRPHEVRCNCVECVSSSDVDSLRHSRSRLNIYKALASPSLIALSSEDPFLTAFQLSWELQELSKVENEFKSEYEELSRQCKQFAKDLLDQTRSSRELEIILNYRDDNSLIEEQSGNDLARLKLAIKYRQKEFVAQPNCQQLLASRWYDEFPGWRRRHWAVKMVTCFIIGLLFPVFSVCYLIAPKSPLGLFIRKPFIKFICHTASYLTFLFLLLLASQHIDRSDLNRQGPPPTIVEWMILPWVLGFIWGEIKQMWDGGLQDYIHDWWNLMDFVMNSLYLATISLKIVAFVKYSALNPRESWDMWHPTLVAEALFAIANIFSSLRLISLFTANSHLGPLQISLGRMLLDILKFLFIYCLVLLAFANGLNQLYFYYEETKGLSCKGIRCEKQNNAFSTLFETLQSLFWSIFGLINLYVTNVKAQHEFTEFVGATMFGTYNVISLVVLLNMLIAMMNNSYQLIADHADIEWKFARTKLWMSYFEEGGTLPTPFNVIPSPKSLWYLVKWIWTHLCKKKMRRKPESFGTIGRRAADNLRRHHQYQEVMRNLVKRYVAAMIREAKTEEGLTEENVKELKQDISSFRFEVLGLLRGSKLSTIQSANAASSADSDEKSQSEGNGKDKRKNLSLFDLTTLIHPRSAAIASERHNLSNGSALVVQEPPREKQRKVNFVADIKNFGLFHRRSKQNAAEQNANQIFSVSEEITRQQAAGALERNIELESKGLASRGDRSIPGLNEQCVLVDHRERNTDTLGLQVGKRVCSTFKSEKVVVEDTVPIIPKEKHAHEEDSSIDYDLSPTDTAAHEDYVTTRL
# Potassium voltage-gated channel subfamily E member 1 (Homo sapiens) + Potassium voltage-gated channel subfamily KQT member 1 (Homo sapiens), sequence (P51787 whole entry, looked up): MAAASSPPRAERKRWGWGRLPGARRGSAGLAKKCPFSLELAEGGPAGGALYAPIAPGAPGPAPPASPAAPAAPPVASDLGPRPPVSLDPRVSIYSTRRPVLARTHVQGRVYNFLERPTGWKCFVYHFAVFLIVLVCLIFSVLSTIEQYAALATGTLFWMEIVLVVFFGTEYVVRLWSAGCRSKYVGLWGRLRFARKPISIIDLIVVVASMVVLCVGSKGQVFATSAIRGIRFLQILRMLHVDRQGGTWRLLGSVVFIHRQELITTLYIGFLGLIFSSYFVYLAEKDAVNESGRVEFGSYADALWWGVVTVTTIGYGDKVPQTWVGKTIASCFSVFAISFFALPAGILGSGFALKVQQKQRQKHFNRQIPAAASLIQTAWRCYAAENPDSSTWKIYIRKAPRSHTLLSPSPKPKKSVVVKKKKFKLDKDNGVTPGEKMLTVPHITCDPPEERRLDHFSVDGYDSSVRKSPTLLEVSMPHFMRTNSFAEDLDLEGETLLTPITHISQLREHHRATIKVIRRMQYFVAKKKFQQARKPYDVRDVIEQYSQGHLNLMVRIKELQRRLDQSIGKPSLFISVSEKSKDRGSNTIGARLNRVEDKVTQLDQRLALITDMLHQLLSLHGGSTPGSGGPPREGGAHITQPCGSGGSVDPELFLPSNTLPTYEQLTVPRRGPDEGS
Compound,outcome [1],outcome [2]
CC(C1CC2CCC1C2)n1c(-c2cccs2)n[nH]c1=S (stereo unspecified),inactive,
O=C(CCN1CCN(Cc2ccccc2)CC1)Nc1ccc(OCc2ccccc2)cc1,,inactive
COc1ccc(N/C(C)=C2/C(=O)C(=O)N(CCO)C2c2ccc([N+](=O)[O-])cc2)cc1 (stereo unspecified),,inactive
CCCCn1c(SCC(=O)N2c3ccccc3Sc3ccccc32)nc2c1c(=O)n(C)c(=O)n2C,,inactive
CN(C)CC(CCC(CN(C)C)C(O)(c1ccccc1)c1ccccc1)C(O)(c1ccccc1)c1ccccc1 (stereo unspecified),inactive,
CC1CCN(c2nc(Cl)nc(Nc3ccc([N+](=O)[O-])cc3)n2)CC1,,inactive
CN(C)CCOc1cc(Cl)cc(Cl)c1,,inactive
CCCCN(CC)CCNC(=O)c1cc2c(=O)n(C)c3ccccc3c2s1,,inactive
C=CCSc1nc2c(c(=O)[nH]c(=O)n2C)n1C/C=C(/C)Cl,inactive,
Brc1ccccc1CN1CCN(Cc2c[nH]c3ccccc23)CC1,inactive,
CCSC1=N/C(=C\c2ccc(OC)cc2)C(=O)N1,,inactive
Cc1ccc(Cl)cc1N1CCN(C(=O)c2cccc3c(=O)c(C)c(-c4ccccc4)oc23)CC1,,inactive
Cc1cc(C)cc(N/C(N)=N/c2nc(C)cc(C)n2)c1,inactive,
COc1cc(NS(=O)(=O)c2ccc3ccccc3c2)c2ncccc2c1,inactive,
N#CC1=C(N)C(C#N)(C#N)C(c2cccnc2)C2CC(c3ccccc3)CC=C12 (stereo unspecified),,inactive
O=C(O)CCNc1nc(-c2ccccc2)c2cc(Br)ccc2n1,,inactive
